Measured values reported in ChEMBL document CHEMBL4014315 (J Med Chem, 2017).
Active and inactive are the calls of the source. The rule behind the calls is not given here.

Experiments:
[1] = Cytotoxicity against ABCG2 over-expressing MDCK2 cells assessed as cell growth inhibition after 72 hrs by MTT assay; type: ADME, cell-based, Canis lupus familiaris, MDCK-II; conditions: dog
[2] = target: T1, Broad substrate specificity ATP-binding cassette transporter ABCG2 (Homo sapiens, UniProt Q9UNQ0); test: Activation of ABCG2 (unknown origin) ATPase activity expressed in baculovirus infected high five cell membranes by ascorbic acid/ammonia molybdate reaction-based colorimetric analysis; conditions: read-out: EC50
T1 sequence (Q9UNQ0 whole entry): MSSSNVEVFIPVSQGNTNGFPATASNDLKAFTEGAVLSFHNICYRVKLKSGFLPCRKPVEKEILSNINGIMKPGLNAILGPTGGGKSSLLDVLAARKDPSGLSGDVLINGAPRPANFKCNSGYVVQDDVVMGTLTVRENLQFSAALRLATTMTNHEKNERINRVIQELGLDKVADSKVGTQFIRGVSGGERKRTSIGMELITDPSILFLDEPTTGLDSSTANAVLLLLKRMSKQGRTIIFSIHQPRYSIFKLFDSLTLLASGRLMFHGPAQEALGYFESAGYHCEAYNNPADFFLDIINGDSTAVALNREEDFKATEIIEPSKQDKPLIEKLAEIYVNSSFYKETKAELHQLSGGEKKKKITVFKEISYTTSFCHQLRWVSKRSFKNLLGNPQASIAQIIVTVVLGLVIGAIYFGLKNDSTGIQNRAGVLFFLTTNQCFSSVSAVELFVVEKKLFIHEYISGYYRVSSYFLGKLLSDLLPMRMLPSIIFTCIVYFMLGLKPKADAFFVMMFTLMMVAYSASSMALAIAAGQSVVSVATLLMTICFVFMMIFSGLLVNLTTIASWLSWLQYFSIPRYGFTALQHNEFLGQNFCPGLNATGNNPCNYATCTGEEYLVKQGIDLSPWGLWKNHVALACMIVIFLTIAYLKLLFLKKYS
How it was run: (§1)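 Colorimetric ATPase assay of ABCG2 membranes; activity expressed relative to control. Where data were biphasic, a combined increasing plus decreasing logistic equation with the Hill coefficient fixed at one was fitted, giving an activating and an inactivating K.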

MDCK-II [3] = test: Cytotoxicity against ABCG2 over-expressing MDCK2 cells assessed as effect on cell proliferation at low concentration after 72 hrs in absence of DMSO and presence of 1% methanol by MTT assay; type: ADME, cell-based, Canis lupus familiaris; conditions: dog
How it was run: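 Modified MTT viability assay in ABCG2-overexpressing MDCK II cells, run without DMSO and with a constant 1% methanol.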

ABCG2 [4] = target: T2, ABCG2 (Homo sapiens, UniProt Q9UNQ0); test: Inhibition of recombinant human GFP-fused ABCG2 expressed in MDCK2 cells assessed as reduction in Hoechst 33342 efflux at […] preincubated for 30 mins followed by Hoechst 33342 addition measured immediately at 60 sec time interval for 120 mins by fluorescence assay relative to Ko143; type: cell-based; conditions: MDCK2 cells expressing recombinant GFP-fused human ABCG2, probe Hoechst 33342, read-out: Imax
T2 sequence (Q9UNQ0 whole entry): T1 sequence (Q9UNQ0 whole entry)

[5] = Cytotoxicity against MDCK2 cells assessed as cell growth inhibition after 72 hrs by MTT assay; type: cell-based, Canis lupus familiaris, MDCK-II; conditions: dog
[6] = Therapeutic index, ratio of GI50 for ABCG2 over-expressing MDCK2 cells to IC50 for recombinant human GFP-fused ABCG2 expressed in MDCK2 cells; type: cell-based
ABCG2 [7] = target: T2, ABCG2; test: Activation of ABCG2 (unknown origin) ATPase activity expressed in baculovirus infected high five cell membranes assessed as protein Vmax by ascorbic acid/ammonia molybdate reaction-based colorimetric analysis relative to basal control; conditions: read-out: Vmax; how it was run: as §1
[8] = target: T1, Broad substrate specificity ATP-binding cassette transporter ABCG2; test: Inhibition of human GFP-fused ABCG2 expressed in MDCK2 cells assessed as potentiation of SN-38 induced cytotoxicity by measuring cell viability at 1 uM after 72 hrs by MTT assay; type: cell-based
How it was run: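 Reversal MTT assay in ABCG2-overexpressing MDCK II cells: SN-38 dilutions were combined with different modulator concentrations. Parental MDCK II cells defined total inhibition, and overexpressing cells without modulator defined no inhibition. GI50 values were plotted against log modulator concentration to derive IC50.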

[9] = target: T1, Broad substrate specificity ATP-binding cassette transporter ABCG2; test: Inhibition of recombinant human GFP-fused ABCG2 expressed in MDCK2 cells assessed as reduction in Hoechst 33342 efflux preincubated for 30 mins followed by Hoechst 33342 addition measured immediately at 60 sec time interval for 120 mins by fluorescence assay; type: cell-based
How it was run: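 Hoechst 33342 accumulation assay: the dye is an ABCG2 substrate whose fluorescence rises when bound to DNA or embedded in membrane. Intracellular accumulation serves as the read-out of transporter inhibition.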

MDCK-II [10] = test: Potentiation of SN-38 induced cytotoxicity against MDCK2 cells at 0.01 to 5 uM after 72 hrs by MTT assay; type: functional, cell-based; conditions: Canis lupus familiaris
How it was run: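 Parental MDCK II cells were given SN-38 dilutions combined with different modulator concentrations, with viability read by MTT.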

ABCC1 = ABCC1 (Homo sapiens, UniProt P33527); test: Inhibition of ABCC1 in human H69AR cells assessed as reduction in calcein AM levels at 10 uM preincubated for 30 mins followed by calcein AM addition measured immediately at 60 sec time interval for 60 mins by fluorescence assay relative to Cyclosporine A; type: cell-based; conditions: probe calcein AM
Sequence of ABCC1 (P33527 whole entry): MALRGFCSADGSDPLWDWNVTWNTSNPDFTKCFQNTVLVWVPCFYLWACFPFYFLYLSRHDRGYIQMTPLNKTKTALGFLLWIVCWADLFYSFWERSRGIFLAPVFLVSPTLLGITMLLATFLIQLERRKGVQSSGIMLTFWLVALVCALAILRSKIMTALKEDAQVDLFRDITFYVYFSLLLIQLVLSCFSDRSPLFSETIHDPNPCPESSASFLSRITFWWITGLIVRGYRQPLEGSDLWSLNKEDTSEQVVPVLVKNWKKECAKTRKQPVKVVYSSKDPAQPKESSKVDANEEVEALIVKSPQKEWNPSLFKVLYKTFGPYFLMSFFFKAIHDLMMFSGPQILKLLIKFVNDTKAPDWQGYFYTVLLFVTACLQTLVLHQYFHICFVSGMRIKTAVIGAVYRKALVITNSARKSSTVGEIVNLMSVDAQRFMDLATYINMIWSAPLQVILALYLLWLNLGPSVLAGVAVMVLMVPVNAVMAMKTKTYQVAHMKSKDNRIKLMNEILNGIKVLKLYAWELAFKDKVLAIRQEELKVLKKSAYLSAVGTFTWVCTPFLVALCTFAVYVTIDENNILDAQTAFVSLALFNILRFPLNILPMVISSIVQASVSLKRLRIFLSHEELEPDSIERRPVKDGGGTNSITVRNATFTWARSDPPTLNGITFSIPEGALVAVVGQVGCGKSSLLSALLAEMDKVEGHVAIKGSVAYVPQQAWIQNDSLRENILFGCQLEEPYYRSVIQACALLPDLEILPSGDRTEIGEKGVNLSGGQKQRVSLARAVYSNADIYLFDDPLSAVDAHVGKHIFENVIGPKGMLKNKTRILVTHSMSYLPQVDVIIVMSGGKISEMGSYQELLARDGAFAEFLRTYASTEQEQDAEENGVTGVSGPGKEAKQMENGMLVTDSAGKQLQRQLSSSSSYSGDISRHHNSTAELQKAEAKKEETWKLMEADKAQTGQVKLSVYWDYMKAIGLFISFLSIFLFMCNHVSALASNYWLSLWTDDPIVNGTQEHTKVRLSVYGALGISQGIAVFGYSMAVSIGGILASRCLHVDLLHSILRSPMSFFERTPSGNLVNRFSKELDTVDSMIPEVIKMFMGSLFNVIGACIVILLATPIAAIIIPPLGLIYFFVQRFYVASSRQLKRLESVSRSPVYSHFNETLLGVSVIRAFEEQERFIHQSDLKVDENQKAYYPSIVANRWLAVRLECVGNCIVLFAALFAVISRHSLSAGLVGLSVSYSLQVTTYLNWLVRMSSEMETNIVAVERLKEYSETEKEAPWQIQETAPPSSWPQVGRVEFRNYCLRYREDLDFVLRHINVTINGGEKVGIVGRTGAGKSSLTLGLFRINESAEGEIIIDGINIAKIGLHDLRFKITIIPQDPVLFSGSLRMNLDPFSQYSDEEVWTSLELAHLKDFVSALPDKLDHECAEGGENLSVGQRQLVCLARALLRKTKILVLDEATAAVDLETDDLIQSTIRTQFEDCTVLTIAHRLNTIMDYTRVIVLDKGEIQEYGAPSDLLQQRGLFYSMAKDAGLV
How it was run: (§2)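 Calcein AM assay in A2780adr cells (ABCB1 overexpressing) and H69AR cells (ABCC1 overexpressing). Compounds were screened at 10 µM, with inhibition relative to cyclosporine A as the total-inhibition control.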

[11] = target: T1, Broad substrate specificity ATP-binding cassette transporter ABCG2; test: Non-competitive inhibition of recombinant human GFP-fused ABCG2 expressed in MDCK2 cells up to 100 nM preincubated for 30 mins followed by varying levels of Hoechst 33342 addition measured immediately at 60 sec time interval for 120 mins by Lineweaver-Burk plot analysis; type: cell-based; conditions: 2 h
How it was run: (§3)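 Kinetics were run with Hoechst 33342 as the fluorescent ABCG2 substrate at varying levels, combined with several modulator concentrations. Data were analysed by double-reciprocal Lineweaver-Burk, half-reciprocal Hanes-Woolf and Cornish-Bowden direct linear plots. Changes in Vmax and KM with modulator concentration defined the mode: competitive, non-competitive or mixed type.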

[12] = target: T1, Broad substrate specificity ATP-binding cassette transporter ABCG2; test: Ratio of IC50 for inhibition of human GFP-fused ABCG2 expressed in MDCK2 cells to EC50 for inhibition of human GFP-fused ABCG2 expressed in MDCK2 cells assessed as potentiation of SN-38 induced cytotoxicity by measuring cell viability; type: cell-based
[13] = target: T1, Broad substrate specificity ATP-binding cassette transporter ABCG2; test: Non-competitive inhibition of recombinant human GFP-fused ABCG2 expressed in MDCK2 cells up to 100 nM preincubated for 30 mins followed by varying levels of Hoechst 33342 addition measured immediately at 60 sec time interval for 120 mins by Hanes-Woolf plot analysis; type: cell-based; conditions: 2 h; how it was run: as §3
[14] = target: T1, Broad substrate specificity ATP-binding cassette transporter ABCG2; test: Non-competitive inhibition of recombinant human GFP-fused ABCG2 expressed in MDCK2 cells up to 100 nM preincubated for 30 mins followed by varying levels of Hoechst 33342 addition measured immediately at 60 sec time interval for 120 mins by Cornish-Bowden plot analysis; type: cell-based; conditions: 2 h; how it was run: as §3
[15] = target: T1, Broad substrate specificity ATP-binding cassette transporter ABCG2; test: Mixed type inhibition of recombinant human GFP-fused ABCG2 expressed in MDCK2 cells preincubated for 30 mins followed by varying levels of Hoechst 33342 addition measured immediately at 60 sec time interval for 120 mins by Cornish-Bowden plot analysis; type: cell-based; conditions: 2 h; how it was run: as §3
[16] = target: T1, Broad substrate specificity ATP-binding cassette transporter ABCG2; test: Inhibition of ABCG2 (unknown origin) ATPase activity expressed in baculovirus infected high five cell membranes by ascorbic acid/ammonia molybdate reaction-based colorimetric analysis; how it was run: as §1
ABCG2 [17] = target: T2, ABCG2; test: Activation of ABCG2 (unknown origin) ATPase activity expressed in baculovirus infected high five cell membranes assessed as protein Vmax at 35 uM by ascorbic acid/ammonia molybdate reaction-based colorimetric analysis relative to basal control; conditions: read-out: Vmax; how it was run: as §1
ABCG2 [18] = target: T2, ABCG2; test: Activation of ABCG2 (unknown origin) ATPase activity expressed in baculovirus infected high five cell membranes assessed as protein Vmax at 0.5 uM by ascorbic acid/ammonia molybdate reaction-based colorimetric analysis relative to basal control; conditions: read-out: Vmax; how it was run: as §1
[19] = target: T1, Broad substrate specificity ATP-binding cassette transporter ABCG2; test: Competitive inhibition of recombinant human GFP-fused ABCG2 expressed in MDCK2 cells up to 1000 nM preincubated for 30 mins followed by varying levels of Hoechst 33342 addition measured immediately at 60 sec time interval for 120 mins by Cornish-Bowden plot analysis; type: cell-based; conditions: 2 h; how it was run: as §3
[20] = target: T1, Broad substrate specificity ATP-binding cassette transporter ABCG2; test: Competitive inhibition of recombinant human GFP-fused ABCG2 expressed in MDCK2 cells up to 5620 nM preincubated for 30 mins followed by varying levels of Hoechst 33342 addition measured immediately at 60 sec time interval for 120 mins by Hanes-Woolf plot analysis; type: cell-based; conditions: 2 h; how it was run: as §3
[21] = target: ATP-dependent translocase ABCB1 (Homo sapiens, UniProt P08183); test: Inhibition of ABCB1 in human A2780adr cells assessed as reduction in calcein AM levels preincubated for 30 mins followed by calcein AM addition measured immediately at 60 sec time interval for 60 mins by fluorescence assay; type: cell-based; how it was run: as §2
Sequence of ATP-dependent translocase ABCB1 (P08183 whole entry): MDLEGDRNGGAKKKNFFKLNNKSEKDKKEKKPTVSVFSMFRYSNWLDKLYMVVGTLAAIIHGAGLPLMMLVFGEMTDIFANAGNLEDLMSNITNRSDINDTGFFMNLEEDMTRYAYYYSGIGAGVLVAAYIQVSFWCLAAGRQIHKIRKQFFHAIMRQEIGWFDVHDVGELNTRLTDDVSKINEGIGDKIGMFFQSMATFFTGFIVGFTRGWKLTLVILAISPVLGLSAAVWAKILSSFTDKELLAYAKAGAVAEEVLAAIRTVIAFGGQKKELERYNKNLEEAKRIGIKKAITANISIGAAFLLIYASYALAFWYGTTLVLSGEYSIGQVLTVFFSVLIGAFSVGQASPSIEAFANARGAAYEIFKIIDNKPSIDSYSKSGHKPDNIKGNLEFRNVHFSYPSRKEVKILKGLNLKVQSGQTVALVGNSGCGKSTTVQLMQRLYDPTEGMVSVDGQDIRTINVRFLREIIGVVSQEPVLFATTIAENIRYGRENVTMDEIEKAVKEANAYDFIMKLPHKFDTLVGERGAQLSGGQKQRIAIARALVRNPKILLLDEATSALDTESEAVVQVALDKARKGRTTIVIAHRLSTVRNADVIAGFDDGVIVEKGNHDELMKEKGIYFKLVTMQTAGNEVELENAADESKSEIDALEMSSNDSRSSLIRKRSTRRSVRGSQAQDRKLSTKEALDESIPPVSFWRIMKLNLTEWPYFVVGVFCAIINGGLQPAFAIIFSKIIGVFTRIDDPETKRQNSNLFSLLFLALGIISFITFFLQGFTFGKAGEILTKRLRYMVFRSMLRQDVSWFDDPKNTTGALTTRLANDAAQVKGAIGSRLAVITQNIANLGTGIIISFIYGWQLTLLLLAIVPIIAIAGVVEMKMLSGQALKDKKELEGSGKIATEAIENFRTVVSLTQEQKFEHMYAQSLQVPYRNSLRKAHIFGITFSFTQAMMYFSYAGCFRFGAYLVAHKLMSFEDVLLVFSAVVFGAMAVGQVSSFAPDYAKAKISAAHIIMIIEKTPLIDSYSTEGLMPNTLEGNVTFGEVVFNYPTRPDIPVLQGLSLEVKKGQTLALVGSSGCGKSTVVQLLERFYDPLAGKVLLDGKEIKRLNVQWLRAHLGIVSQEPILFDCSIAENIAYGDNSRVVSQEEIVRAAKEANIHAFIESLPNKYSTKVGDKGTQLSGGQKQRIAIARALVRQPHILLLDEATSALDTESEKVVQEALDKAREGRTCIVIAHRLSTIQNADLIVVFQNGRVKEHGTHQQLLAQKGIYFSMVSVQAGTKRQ

ABCB1 = ABCB1 (Homo sapiens, UniProt P08183); test: Inhibition of ABCB1 in human A2780adr cells assessed as reduction in calcein AM levels at 10 uM preincubated for 30 mins followed by calcein AM addition measured immediately at 60 sec time interval for 60 mins by fluorescence assay relative to Cyclosporine A; type: cell-based; conditions: probe calcein AM; how it was run: as §2
Sequence of ABCB1 (P08183 whole entry, the tested form may be a part): as the sequence (P08183 whole entry) above

[22] = target: T1, Broad substrate specificity ATP-binding cassette transporter ABCG2; test: Competitive inhibition of recombinant human GFP-fused ABCG2 expressed in MDCK2 cells up to 5620 nM preincubated for 30 mins followed by varying levels of Hoechst 33342 addition measured immediately at 60 sec time interval for 120 mins by Lineweaver-Burk plot analysis; type: cell-based; conditions: 2 h; how it was run: as §3

SMILES | GI50 at 72 h [1] | EC50 [2] | Activity (MDCK-II [3]) | Emax at 2 h (ABCG2 [4]) | GI50 at 72 h [5] | TI [6] | Emax (ABCG2 [7]) | inhibition (INH) [8] | IC50 [9] | Activity (MDCK-II [10]) | further results
N#Cc1cccc(Nc2nc(-c3cccnc3)nc3ccccc23)c1 | 75.3 µM | 350 nM | Non-Toxic | 80 to 110% | 90.7 µM | 697 | 151% | Active | 108 nM | inactive | –
COc1ccc(Nc2nc(-c3ccncc3)nc3ccccc23)cc1 | – | 70 nM | – | 80 to 110% | – | – | 137% | – | 742 nM | – | inhibition at 1 h, 10 µM (ABCC1): 25%
O=[N+]([O-])c1ccc(Nc2nc(-c3cccnc3)nc3ccccc23)cc1 | 73.3 µM | 9 nM | Non-Toxic | 80 to 110% | 74.1 µM | – | 164% | Active | 64.1 nM | inactive | inhibition (INH) [11]: Active; Ratio IC50/EC50 [12]: 3; inhibition (INH) [13]: Active; inhibition (INH) [14]: Active
FC(F)(F)c1cccc(Nc2nc(-c3ccncc3)nc3ccccc23)c1 | 12.6 µM | – | – | 80 to 110% | 12.3 µM | 58.3 | – | – | 216 nM | – | inhibition (INH) [15]: Active; Ki [16]: 28 µM; Emax at 35 µM (ABCG2 [17]): 25%; Emax at 0.5 µM (ABCG2 [18]): 155%
Cc1cc(Nc2ccc(O)c([N+](=O)[O-])c2)nc(-c2ccccc2)n1 | 49 µM | 1800 nM | Non-Toxic | 80 to 110% | 57.5 µM | 496 | 154% | Active | 98.8 nM | inactive | inhibition at 1 h, 10 µM (ABCC1): 25%
FC(F)(F)c1ccc(Nc2nc(-c3ccncc3)nc3ccccc23)cc1 | 117 µM | – | – | 80 to 110% | 166 µM | 240 | 152% | – | 488 nM | – | Ki [16]: 27 µM
COc1cccc(Nc2nc(-c3ccncc3)nc3ccccc23)c1 | – | 42 nM | – | 80 to 110% | – | – | 132% | – | 558 nM | – | inhibition (INH) [19]: Active; inhibition (INH) [20]: Active; IC50 [21]: 5.43 µM; inhibition at 1 h, 10 µM (ABCB1): > 25%; inhibition (INH) [22]: Active
